Measurements taken from article PMC5474392 (Bioorganic & medicinal chemistry letters, 2016).

Columns and labels:
MCF-7 = assay: antiproliferative assay, MCF-7; type: cell-based; conditions: Homo sapiens, MCF7, read-out: IC50 MCF-7
Summary of the method: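 Run as an antiproliferative screen on human cancer lines alongside the normal mammary epithelial line MCF-10, with a positive control included. The highest test concentration was 33.3 μM.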

MCF-10 = assay: antiproliferative assay, normal mammary epithelial cell line MCF-10; type: cell-based; conditions: Homo sapiens, MCF10, read-out: IC50 MCF-10
Summary of the method: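 Human cancer and normal mammary epithelial lines were tested in an antiproliferative assay. Shikonin served as the positive control. The highest test concentration was 33.3 μM.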

IC50 (MCF-7)	Structure (SMILES)	IC50 (MCF-10)
> 33.3 µM	O=C1C2=C(C(=O)c3ccccc31)C(O)C1=C(O)CC(c3ccccc3)C1=C2O (stereo not drawn) [Compound 4a]	> 33.3 µM
1.17 µM	COc1cccc2c1C(=O)c1c(O)c3c(c(O)c1C2=O)C[C@@](O)(C(=O)CO)C[C@@H]3O[C@H]1C[C@H](N)[C@H](O)[C@H](C)O1 [Doxorubicin, reference compound]	
